Assay outcomes: PubChem BioAssay, several laboratories
A selection: hits, their analogues and other compounds. The true share with any hit is near 2%.
Lipid droplet = inhibitors of hepatocyte lipid droplet formation, primary screen, imaging, high-throughput imaging, BODIPY stain; AML12 mouse hepatocytes, oleate lipid droplets; inhibition, % at 6.5 µM; 240,000 tested, 0.4% active; AID 1656, 2009;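 active = lipid droplet intensity inhibited by at least 50%, with more than 500 cells counted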
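Material – AML12 mouse liver cells · Also added – oleate loading, 100 µM · Compound dosing – 6.5 µM single-point dosing · Times – overnight treatment with compound plus oleate · Measured by – fluorescence imaging, 20x objective, two fields per well · Read-out – percent inhibition of filter-corrected integrated lipid droplet intensity per well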
Arrestin-AP2 inh = inhibitors of beta-arrestin/AP2 binding, primary screen, biochemical, GPCR trafficking, flow cytometry; inhibition, % at 10 µM; FITC-arrestin peptide / GST-AP2 beads; AP2 beta2 appendage carries R879A mutation; 340,000 tested, 0.31% active; beta-arrestin 1 C-terminal peptide binding to AP2 beta2-adaptin appendage (human);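 active = inhibition above a set limit, near 3 SD of compounds lacking own fluorescence, cut at about 54% in these data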;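 also: plate controls were DMSO wells for no effect and 5 µM unlabelled arrestin peptide for full effect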
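Assay system: GST-AP2 R879A bound to glutathione beads, E. coli-expressed; Medium: PBS with 0.05% Tween 20 and 0.1% BSA; Also added: fluorescein-tagged arrestin peptide at 50 nM final; Timing: 12 min plus 1 h, RT; Measured by: flow cytometry, FL1 (488/535 nm); Evaluation: percent drop in bead-associated FITC signal.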
GRK2 inh = compounds blocking aptamer binding on GRK2 – biochemical, human GRK2, bead flow cytometry, HTS, primary screen. inhibition of aptamer binding, % at 10 µM. 330,000 tested, 0.59% active. FAM-aptamer displacement from GRK2. AID 488847, 2010. Beta-adrenergic receptor kinase 1 (Homo sapiens), P25098;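 active = inhibition of aptamer binding above 40%, roughly 3 SD of noise, on plates passing a quality check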;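 also: median bead fluorescence of bound FAM aptamer so fluorescent compounds give negative values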
H9c2 TAG inh = inhibitors of triacylglycerol accumulation, primary screen, cell-based, uHTS, fluorescence, H9c2; H9c2 cells, Nile Red lipid (TAG) fluorescence; cells loaded with 200 µM oleic acid; inhibition, % at 12.5 µM; 230,000 tested, 0.66% active;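 active = pattern-corrected inhibition of lipid staining of at least 50% with the nuclear-stain viability signal not falling by more than 50%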;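 also: 0% = DMSO wells and 100% = triacsin C control wells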
B2AR ag = beta2AR agonists driving receptor internalization, primary screen, cell-based, FAP fluorogen, flow cytometry; Beta-2 adrenergic receptor (Homo sapiens), P07550; Am2.2-beta2AR cells; response, % (no concentration beside the values); 340,000 tested, 0.43% active;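 active = response above a set limit, near 3 SD of response in nonfluorescent compounds, cut at about 42% in these data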
Target sequence (P07550 whole entry, looked up): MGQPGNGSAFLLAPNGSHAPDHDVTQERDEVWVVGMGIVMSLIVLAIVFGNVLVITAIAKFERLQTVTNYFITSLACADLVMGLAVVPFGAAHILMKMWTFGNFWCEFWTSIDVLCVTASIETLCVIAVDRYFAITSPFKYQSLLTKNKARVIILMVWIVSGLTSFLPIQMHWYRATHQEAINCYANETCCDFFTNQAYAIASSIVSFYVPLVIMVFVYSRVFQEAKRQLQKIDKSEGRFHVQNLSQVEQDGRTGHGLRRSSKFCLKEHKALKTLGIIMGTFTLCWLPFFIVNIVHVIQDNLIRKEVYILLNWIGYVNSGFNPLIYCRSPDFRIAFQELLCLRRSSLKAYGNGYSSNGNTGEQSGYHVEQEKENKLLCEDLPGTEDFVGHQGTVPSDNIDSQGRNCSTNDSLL
NTR1 ag = agonists of human NTR1, primary screen, imaging, U2OS cells, beta-arrestin-GFP, high content; Neurotensin receptor type 1 (Homo sapiens), P30989; NTR1-U2OS beta-arrestin-GFP spot imaging, agonist mode; activation, % at 20 µM; 330,000 tested, 0.17% active; AID 493036, 2011;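 active = activation at or above 40% of the spot to cytoplasm intensity ratio, with at least 20 cells analyzed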;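 also: 0% = DMSO without peptide and 100% = 100 nM NTR1 peptide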
Hep lipid conf = hepatocyte lipid droplet accumulation inhibitors, confirmation, imaging, AML12 mouse hepatocytes, single concentration, high-content; 870 tested, 65% active; inhibition, % at 5.2 µM; shares compounds with Lipid droplet; BODIPY lipid droplet imaging; droplets induced with 100 µM oleic acid;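 active = inhibition of lipid droplet metric at least 50%, with more than 300 cells in each of four replicates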;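 also: plate controls were DMSO with oleic acid for no effect and 5 µM Triacsin-C for full effect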
AML12 tox img = AML12 hepatocyte cytotoxicity, counter-screen for hepatic lipid droplet formation project, imaging, DAPI nuclear morphology imaging; 870 tested, 3% active; AML12 mouse hepatocytes; stronger effect = higher value; cells fed 100 µM oleate overnight; shares compounds with Lipid droplet; z-score at 5 µM; in the data active = z-score above about 6.3;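 also: compound exposure lasted overnight at 37 °C before fixation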
AML12 tox ATP = AML12 hepatocyte cytotoxicity, confirmation, cytotoxicity control for hepatic lipid droplet formation project, cell-based, single concentration. AID 463219, 2010. cytotoxicity, % at 50 µM. shares compounds with Lipid droplet. AML12 mouse hepatocyte viability, ATP luminescence; cells loaded with 100 µM oleic acid. 530 tested, under 10 active;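 active = cytotoxicity above 50% in each of four replicates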;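 also: compound exposure lasted overnight at 37 °C before the ATP read; 0% = DMSO-treated cells and 100% = wells with no cells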
* marks the source's active call; other numbers are inactive results; nt = no result shown.

SMILES | Lipid droplet | Arrestin-AP2 inh | GRK2 inh | H9c2 TAG inh | B2AR ag | NTR1 ag | Hep lipid conf | AML12 tox img | others
CC(C)CCNC(=O)c1ccc2c(c1)N(C)C(=O)c1ccccc1S2 | 87* | 2 | 0 | nt | 7 | 0 | 87* | 0.81
O=C1CN(C(=O)COc2ccc(Cl)c(Cl)c2)c2ccccc2N1 | nt | 2 | nt | 7 | 9 | 0 | nt | nt
CN(Cc1ccccc1)C(=O)c1csc([C@@H]2O[C@H](CO)[C@@H](O)[C@H]2O)n1 | nt | nt | nt | 5 | nt | nt | nt | nt
CCn1c(SCC(=O)N2CCOCC2)nnc1-c1ccco1 | 16 | -7 | 7 | nt | 9 | 1 | nt | nt
Nc1ccc(O)c(-c2nc3ccccc3s2)c1 | nt | 6 | 0 | 16 | 4 | 2 | nt | nt
O=C1CC(NS(=O)(=O)c2cc(F)ccc2F)CN1c1ccc2c(c1)OCCO2 (configuration not stated) | nt | 2 | 5 | 0 | -2 | 0 | nt | nt
Cc1cc(=O)n2nc(N3CCCC(C(=O)NCc4ccccc4Br)C3)sc2n1 (configuration not stated) | -14 | 8 | 0 | nt | -7 | 2 | nt | nt
Cc1ccc(C(=O)N2CCN(c3ccccn3)CC2)cc1 | 1 | -2 | 0 | 7 | -6 | 1 | nt | nt
CCC(=O)N=c1sc2cc([N+](=O)[O-])ccc2n1CCOC | -5 | 18 | 2 | nt | -1 | -1 | nt | nt
O=C(Nc1cc(Cl)ccc1Cl)c1noc2c1CCCC2 | -8 | 0 | 0 | 6 | -15 | -2 | nt | nt
COc1ccc(C(=O)OCC(=O)NC(C)CCc2ccccc2)cc1OC (configuration not stated) | 62* | 1 | 2 | nt | -6 | 0 | 72* | -0.53 | AML12 tox ATP=7
CCCNS(=O)(=O)c1ccc(CCC(=O)Nc2cc(Cl)ccc2Oc2ccccc2)cc1 | 63* | 7 | nt | 46 | 14 | nt | 93* | -0.022 | AML12 tox ATP=38
CC(=O)N1CCN(C(=O)c2cc(S(=O)(=O)N3CCCCC3)ccc2Cl)CC1 | nt | -5 | 0 | 1 | -2 | -1 | nt | nt
CN1CCN(S(=O)(=O)c2ccc(Cl)c(C(F)(F)F)c2)CC1 | nt | -6 | nt | 10 | -4 | nt | nt | nt
O=S(=O)(Nc1cc(C(F)(F)F)ccc1N1CCOCC1)c1ccccc1 | 1 | 24 | 1 | -16 | 4 | 3 | nt | nt
COc1cccc(NC(=O)CCC(=O)Nc2cc(OC)c(NC(=O)c3cccs3)cc2OC)c1 | 79* | -6 | nt | nt | -11 | 1 | 110* | 0.008 | AML12 tox ATP=9
CCc1ccc(OCC(=O)N/N=C(\C)c2ccc(-n3ccnc3)cc2)cc1 | 55* | 4 | 0 | nt | -10 | 0 | 90* | 0.11 | AML12 tox ATP=52
Cc1cc(C)n2c(SC(C)C(=O)NC3(C#N)CCCCC3)nnc2n1 (configuration not stated) | nt | 17 | 5 | 15 | -5 | 4 | nt | nt
CCOC(=O)C1=CN(Cc2cccc(F)c2)S(=O)(=O)N(C)C1c1ccc2ccccc2c1 (configuration not stated) | nt | 0 | 0 | 2 | -1 | -1 | nt | nt
COc1ccc2c(c1)c(CC(=O)Nc1ccccc1OC)c(C)n2C(=O)c1ccc(Cl)cc1 | 67* | -1 | 0 | 32 | 0 | 0 | -75 | 7.9
COc1ccc(CN2CC(C(=O)NCCc3ccccc3)CC2=O)cc1 (configuration not stated) | nt | -9 | 1 | nt | nt | 0 | nt | nt
COc1ccccc1N1CCN(CC(O)COc2ccc(C)cc2C)CC1 (configuration not stated) | -6 | -14 | 0 | nt | -9 | -1 | nt | nt
CCOc1ccc(/C=N/NC(=O)Cc2csc(Nc3cccc(C(F)(F)F)c3)n2)c(OCC)c1 | nt | 7 | 1 | nt | 1 | 16 | nt | nt
CCCCCCN1C[C@@H](n2cc(-c3ccc(F)cc3)nn2)[C@H](O)C[C@@H]1c1ccccc1 | nt | nt | nt | -8 | nt | nt | nt | nt
CCCC1(c2ccccc2)NC(=O)N(CC(=O)Nc2cc(C)ccc2OC)C1=O (configuration not stated) | 56* | 4 | 1 | nt | -1 | 1 | 87* | -0.48 | AML12 tox ATP=13
SMILES | Lipid droplet | Arrestin-AP2 inh | GRK2 inh | H9c2 TAG inh | B2AR ag | NTR1 ag | Hep lipid conf | AML12 tox img | others
CCCCOc1ccccc1C(=O)N(Cc1ccc(C)o1)C1CCS(=O)(=O)C1 (configuration not stated) | 64* | 3 | 0 | nt | 2 | 0 | 97* | 0.93 | AML12 tox ATP=10
Cc1ccc(-n2nc3c(=O)n(C(C)C(=O)NCCc4cccs4)nc(C)c3c2C)cc1 (configuration not stated) | 53* | -4 | 0 | nt | 1 | 0 | 96* | -0.5 | AML12 tox ATP=20
CCOc1ccc(CCNC(=O)C2CC(=O)N(Cc3ccc(OC)cc3)C2)cc1OCC (configuration not stated) | 57* | 28 | 8 | nt | 6 | 1 | 93* | -0.16 | AML12 tox ATP=16
O=C(Nc1nc(-c2cccc([N+](=O)[O-])c2)cs1)c1cccc([N+](=O)[O-])c1C(=O)O | 2 | 43 | 5 | -8 | -3 | 2 | nt | nt
CCc1ccccc1NC(=O)c1cccc(NC(=O)/C=C/c2ccco2)c1 | 53* | 8 | 0 | nt | 6 | 2 | 51 | 4.3
COC(=O)c1ccc(C(=O)NN)cc1 | 6 | 18 | 0 | -2 | 9 | 1 | nt | nt
COc1nc(C)nc2c1ccc1ccccc12 | 52* | -3 | 3 | -16 | 0 | -1 | 2 | -0.096
COc1ccc(C2CC(c3cccs3)=NN2C(=O)CSc2nc3ccccc3s2)cc1 (configuration not stated) | 74* | -5 | 1 | nt | -9 | -1 | 101* | -0.94 | AML12 tox ATP=4
CCOc1cc([C@@H]2C[C@H]3CN(c4ccccc4)C(=O)[C@]34CCCN24)ccc1OC | 80* | 11 | 0 | 85 | 7 | 0 | 97* | 0.57 | AML12 tox ATP=19
O=C(CCNC(=O)C1CCN(S(=O)(=O)c2ccccc2)CC1)NCCc1cccc(F)c1 | 54* | 0 | 11 | nt | -5 | 1 | 27 | -0.15
